What was measured:
[1] = target: T1, Serine/threonine-protein kinase Sgk1 (Homo sapiens) (UniProt O00141); test: Inhibition of SGK1 assessed as residual activity at 10 uM by Cherenkov counting relative to control in presence of 20 uM ATP
T1 sequence (whole entry): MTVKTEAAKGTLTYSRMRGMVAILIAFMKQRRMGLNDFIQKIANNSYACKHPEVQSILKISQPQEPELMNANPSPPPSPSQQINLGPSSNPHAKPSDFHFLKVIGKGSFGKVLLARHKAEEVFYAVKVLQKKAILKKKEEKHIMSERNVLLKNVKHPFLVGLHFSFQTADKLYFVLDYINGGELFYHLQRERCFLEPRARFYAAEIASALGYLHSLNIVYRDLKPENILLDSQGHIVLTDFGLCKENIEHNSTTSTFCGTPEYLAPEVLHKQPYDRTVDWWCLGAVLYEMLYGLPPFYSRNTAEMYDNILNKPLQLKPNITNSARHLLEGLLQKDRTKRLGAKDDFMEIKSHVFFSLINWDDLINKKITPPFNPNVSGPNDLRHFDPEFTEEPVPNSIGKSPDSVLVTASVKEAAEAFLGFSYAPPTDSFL
Outline: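 Single-concentration profiling at 10 μM in a 78-kinase panel. Kinase activity is expressed as a percentage of control assays run without compound.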

[2] = target: Dual specificity tyrosine-phosphorylation-regulated kinase 1A (Homo sapiens) (UniProt Q13627); test: Inhibition of DYRK1A assessed as residual activity at 10 uM by Cherenkov counting relative to control in presence of 50 uM ATP
Outline: (§1)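 Single-point profiling at 10 µM in a panel of 78 protein kinases. Kinase activity is expressed as a percentage relative to control assays without compound.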

[3] = target: Homeodomain-interacting protein kinase 2 (Homo sapiens) (UniProt Q9H2X6); test: Inhibition of HIPK2 assessed as residual activity at 10 uM by Cherenkov counting relative to control in presence of 5 uM ATP; outline: as §1
[4] = target: Fibroblast growth factor receptor 1 (Homo sapiens) (UniProt P11362); test: Inhibition of FGFR1 assessed as residual activity at 10 uM by Cherenkov counting relative to control in presence of 20 uM ATP; outline: as §1
[5] = target: T2, Serine/threonine-protein kinase TBK1 (Homo sapiens) (UniProt Q9UHD2); test: Inhibition of TBK1 assessed as residual activity at 0.1 uM by Cherenkov counting relative to control in presence of 50 uM ATP
T2 sequence (whole entry): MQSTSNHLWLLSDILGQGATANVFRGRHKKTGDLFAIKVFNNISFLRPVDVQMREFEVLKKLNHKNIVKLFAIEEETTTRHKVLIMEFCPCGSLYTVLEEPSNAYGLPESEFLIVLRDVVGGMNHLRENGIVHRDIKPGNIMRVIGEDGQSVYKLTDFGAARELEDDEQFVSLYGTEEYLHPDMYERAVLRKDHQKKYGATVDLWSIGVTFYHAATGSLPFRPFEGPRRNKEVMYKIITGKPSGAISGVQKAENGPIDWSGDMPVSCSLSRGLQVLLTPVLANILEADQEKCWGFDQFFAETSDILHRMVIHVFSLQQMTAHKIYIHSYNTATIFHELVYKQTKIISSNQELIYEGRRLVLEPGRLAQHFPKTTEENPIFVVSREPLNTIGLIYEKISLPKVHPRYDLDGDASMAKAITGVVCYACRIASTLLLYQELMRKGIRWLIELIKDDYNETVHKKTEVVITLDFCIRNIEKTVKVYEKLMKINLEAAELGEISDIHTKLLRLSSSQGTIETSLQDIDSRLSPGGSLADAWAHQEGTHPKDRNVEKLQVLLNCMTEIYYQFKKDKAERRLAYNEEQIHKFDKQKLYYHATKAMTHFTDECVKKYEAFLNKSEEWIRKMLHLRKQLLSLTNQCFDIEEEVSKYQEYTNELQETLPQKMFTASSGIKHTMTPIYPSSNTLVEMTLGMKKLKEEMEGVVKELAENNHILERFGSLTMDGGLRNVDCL
Outline: (§2)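 Single-concentration screen at 0.1 μM in a 76-kinase panel. ATP for each kinase was set near its Km for ATP. Residual activity is given as a percentage of control assays without compound, mean of n = 3 ± SD.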

[6] = target: Mitogen-activated protein kinase 13 (Homo sapiens) (UniProt O15264); test: Inhibition of p38delta assessed as residual activity at 0.1 uM by Cherenkov counting relative to control; outline: as §2
[7] = target: Serine/threonine-protein kinase N2 (Homo sapiens) (UniProt Q16513); test: Inhibition of PRK2 assessed as residual activity at 0.1 uM by Cherenkov counting relative to control in presence of 5 uM ATP; outline: as §2
[8] = target: T3, Serine/threonine-protein kinase 3 (Homo sapiens) (UniProt Q13188); test: Inhibition of MST2 assessed as residual activity at 0.1 uM by Cherenkov counting relative to control in presence of 20 uM ATP
T3 sequence (whole entry): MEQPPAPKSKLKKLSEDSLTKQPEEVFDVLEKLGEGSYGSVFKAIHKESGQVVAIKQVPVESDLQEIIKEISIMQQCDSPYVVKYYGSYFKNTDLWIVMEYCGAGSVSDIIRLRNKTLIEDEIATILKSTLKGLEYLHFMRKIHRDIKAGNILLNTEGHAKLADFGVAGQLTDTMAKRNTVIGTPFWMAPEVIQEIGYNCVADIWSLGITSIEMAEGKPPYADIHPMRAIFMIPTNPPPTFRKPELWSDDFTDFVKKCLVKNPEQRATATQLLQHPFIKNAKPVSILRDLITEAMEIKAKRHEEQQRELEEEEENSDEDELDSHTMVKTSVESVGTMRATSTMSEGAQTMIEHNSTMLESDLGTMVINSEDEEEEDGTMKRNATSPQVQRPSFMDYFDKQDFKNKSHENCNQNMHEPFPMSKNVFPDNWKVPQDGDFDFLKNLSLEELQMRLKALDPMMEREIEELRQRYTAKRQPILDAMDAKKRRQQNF
Outline: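 Single-concentration selectivity screen at 0.1 μM against a panel of 76 protein kinases. Each kinase was run at an ATP level approximating its Km for ATP. Output is mean residual activity as % of the control assay without compound, n = 3 ± SD.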

Chain of Serine/threonine-protein kinase N2 (Homo sapiens) (Q16513 whole entry, looked up): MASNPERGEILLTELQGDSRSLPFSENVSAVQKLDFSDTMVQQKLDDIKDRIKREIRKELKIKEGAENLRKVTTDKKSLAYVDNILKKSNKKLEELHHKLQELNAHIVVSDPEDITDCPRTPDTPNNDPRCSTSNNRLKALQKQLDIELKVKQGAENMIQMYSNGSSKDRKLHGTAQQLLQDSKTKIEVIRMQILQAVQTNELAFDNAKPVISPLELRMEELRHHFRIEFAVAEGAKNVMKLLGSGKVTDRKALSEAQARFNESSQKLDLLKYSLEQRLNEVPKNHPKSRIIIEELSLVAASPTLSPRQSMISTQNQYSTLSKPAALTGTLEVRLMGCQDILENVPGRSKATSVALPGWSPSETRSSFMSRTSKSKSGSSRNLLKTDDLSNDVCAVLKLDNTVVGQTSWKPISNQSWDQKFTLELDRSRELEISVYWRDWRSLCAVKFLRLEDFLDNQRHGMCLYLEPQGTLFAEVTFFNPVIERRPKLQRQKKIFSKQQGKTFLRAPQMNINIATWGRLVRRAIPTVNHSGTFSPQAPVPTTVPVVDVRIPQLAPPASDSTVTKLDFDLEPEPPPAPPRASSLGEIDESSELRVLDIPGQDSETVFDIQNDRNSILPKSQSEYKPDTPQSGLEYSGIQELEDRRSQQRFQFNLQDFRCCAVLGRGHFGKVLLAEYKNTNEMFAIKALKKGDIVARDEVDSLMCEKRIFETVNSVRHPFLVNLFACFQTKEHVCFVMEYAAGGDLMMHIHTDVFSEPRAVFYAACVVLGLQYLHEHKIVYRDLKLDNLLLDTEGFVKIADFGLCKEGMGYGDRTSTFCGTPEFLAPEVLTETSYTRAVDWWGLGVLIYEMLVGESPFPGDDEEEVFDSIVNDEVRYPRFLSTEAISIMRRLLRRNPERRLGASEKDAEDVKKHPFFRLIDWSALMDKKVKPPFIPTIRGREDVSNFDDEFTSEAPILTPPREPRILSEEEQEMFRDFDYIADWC
Chain of Homeodomain-interacting protein kinase 2 (Homo sapiens) (Q9H2X6 whole entry, looked up): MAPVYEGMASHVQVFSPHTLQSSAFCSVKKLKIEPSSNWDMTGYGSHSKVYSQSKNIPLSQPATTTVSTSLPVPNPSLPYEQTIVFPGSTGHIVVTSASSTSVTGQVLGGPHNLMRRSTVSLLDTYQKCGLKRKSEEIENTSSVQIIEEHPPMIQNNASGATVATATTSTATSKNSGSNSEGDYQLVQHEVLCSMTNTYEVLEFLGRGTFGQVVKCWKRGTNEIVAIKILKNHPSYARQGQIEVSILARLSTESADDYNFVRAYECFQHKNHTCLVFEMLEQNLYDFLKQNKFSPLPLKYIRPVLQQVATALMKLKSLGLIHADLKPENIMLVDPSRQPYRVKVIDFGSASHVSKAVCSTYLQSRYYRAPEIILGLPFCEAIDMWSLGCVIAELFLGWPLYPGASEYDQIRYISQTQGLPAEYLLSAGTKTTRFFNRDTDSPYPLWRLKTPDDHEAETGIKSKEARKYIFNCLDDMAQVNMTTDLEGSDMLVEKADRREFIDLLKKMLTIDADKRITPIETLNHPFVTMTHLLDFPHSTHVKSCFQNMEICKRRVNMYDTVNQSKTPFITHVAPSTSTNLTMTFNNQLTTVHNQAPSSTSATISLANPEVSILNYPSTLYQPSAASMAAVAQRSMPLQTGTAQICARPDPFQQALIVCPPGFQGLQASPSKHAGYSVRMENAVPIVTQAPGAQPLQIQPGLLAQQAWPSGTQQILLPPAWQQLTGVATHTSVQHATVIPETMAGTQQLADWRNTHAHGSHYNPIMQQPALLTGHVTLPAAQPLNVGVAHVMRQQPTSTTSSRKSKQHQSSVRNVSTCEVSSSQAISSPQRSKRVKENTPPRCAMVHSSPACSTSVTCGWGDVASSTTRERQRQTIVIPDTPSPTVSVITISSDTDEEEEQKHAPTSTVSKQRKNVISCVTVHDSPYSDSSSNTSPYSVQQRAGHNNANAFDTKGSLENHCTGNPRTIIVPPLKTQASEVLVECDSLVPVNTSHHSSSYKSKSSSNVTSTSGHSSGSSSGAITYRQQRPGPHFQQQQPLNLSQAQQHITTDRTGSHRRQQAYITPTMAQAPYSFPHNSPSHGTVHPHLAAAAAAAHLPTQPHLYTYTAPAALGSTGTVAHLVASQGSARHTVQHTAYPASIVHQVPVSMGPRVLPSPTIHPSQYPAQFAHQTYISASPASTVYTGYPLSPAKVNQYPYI
Chain of Mitogen-activated protein kinase 13 (Homo sapiens) (O15264 whole entry): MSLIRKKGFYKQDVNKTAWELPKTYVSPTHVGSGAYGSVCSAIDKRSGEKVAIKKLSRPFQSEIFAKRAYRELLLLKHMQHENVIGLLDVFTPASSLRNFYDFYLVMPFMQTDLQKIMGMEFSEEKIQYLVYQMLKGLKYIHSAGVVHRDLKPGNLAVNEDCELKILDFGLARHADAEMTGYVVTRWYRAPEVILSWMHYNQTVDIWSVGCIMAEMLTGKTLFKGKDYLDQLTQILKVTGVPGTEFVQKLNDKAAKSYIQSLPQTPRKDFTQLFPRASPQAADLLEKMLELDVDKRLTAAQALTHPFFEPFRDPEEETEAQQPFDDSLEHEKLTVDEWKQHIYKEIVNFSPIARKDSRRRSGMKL
Chain of Fibroblast growth factor receptor 1 (Homo sapiens) (P11362 22-822 limits assumed): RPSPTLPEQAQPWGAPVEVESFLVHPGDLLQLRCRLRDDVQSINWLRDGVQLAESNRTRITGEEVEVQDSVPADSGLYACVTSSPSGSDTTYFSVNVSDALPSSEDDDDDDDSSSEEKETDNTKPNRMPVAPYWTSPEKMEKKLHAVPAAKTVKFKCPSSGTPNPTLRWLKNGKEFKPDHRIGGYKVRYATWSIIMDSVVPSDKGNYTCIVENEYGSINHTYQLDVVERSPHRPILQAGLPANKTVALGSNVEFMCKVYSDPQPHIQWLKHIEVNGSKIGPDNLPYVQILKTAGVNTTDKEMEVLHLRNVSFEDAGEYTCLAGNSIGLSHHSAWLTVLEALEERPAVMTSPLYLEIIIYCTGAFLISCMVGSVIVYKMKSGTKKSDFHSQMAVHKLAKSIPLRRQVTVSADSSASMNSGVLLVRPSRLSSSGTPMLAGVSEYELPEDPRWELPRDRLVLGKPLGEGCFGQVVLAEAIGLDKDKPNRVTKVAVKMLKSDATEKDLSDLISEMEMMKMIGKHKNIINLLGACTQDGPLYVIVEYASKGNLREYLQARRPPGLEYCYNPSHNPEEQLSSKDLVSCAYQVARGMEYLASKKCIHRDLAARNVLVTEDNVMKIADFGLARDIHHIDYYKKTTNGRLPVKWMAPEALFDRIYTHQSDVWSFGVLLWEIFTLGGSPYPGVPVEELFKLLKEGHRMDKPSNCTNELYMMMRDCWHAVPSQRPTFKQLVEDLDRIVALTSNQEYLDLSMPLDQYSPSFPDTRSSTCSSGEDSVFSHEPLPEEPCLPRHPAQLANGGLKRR

Row | SMILES | Activity [1] [%] | Activity [2] [%] | Activity [3] [%] | Activity [4] [%] | Activity [5] [%] | Activity [6] [%] | Activity [7] [%] | Activity [8] [%]
1 | CC(C)c1onc(-c2ccc(F)cc2)c1-c1ccncc1 | 76 | 100 | 103 | 81 | – | – | – | –
2 | COc1ccc(/C=C/C(=O)Nc2cc(-c3[nH]c([S+](C)[O-])nc3-c3ccc(F)cc3)ccn2)c(OC)c1 (stereo unspecified) | – | – | – | – | 106 | 100 | 96 | 112
3 | COc1ccc(/C=C/C(=O)Nc2cc(-c3[nH]c(SC)nc3-c3ccc(F)cc3)ccn2)c(OC)c1 | – | – | – | – | 103 | 90 | 95 | 97
4 | CC(C)c1noc(-c2ccc(F)cc2)c1-c1ccncc1 | 91 | 95 | 103 | 95 | – | – | – | –

Reference: ChEMBL document CHEMBL1155278, “3,4-Diaryl-isoxazoles and -imidazoles as potent dual inhibitors of p38alpha mitogen activated protein kinase and casein kinase 1delta” (J Med Chem, 2009)
